Measured values published in ChEMBL document CHEMBL1177725, “6-(3,4-dichlorophenyl)-1-[(methyloxy)methyl]-3-azabicyclo[4.1.0]heptane: a new potent and selective triple reuptake inhibitor” (J Med Chem, 2010).
The source made the active and inactive calls. No cut-off for these calls is given here.

Tests used:
Mus musculus [1] = experiment: Potentiation of 5-hydroxytryptophan-induced stereotypic behavior in mouse at 10 mg/kg, po administered 2 hrs before 5-hydroxytryptophan challenge measured for 30 mins; format: functional, organism-based; design: dose 10 mg/kg
Procedure, shortened: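 Mice were dosed orally at 3, 10 or 30 mg/kg 120 min before an ip injection of 5-HTP (100 mg/kg). Each mouse was then placed alone in a perspex box, and 5-HTP-induced stereotyped behaviour was assessed.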

Cytochrome P450 3A4 = Cytochrome P450 3A4 (Homo sapiens, UniProt P08684); experiment: Inhibition of human CYP3A4 after 10 mins; format: ADME
Cytochrome P450 3A4, sequence (P08684 whole entry): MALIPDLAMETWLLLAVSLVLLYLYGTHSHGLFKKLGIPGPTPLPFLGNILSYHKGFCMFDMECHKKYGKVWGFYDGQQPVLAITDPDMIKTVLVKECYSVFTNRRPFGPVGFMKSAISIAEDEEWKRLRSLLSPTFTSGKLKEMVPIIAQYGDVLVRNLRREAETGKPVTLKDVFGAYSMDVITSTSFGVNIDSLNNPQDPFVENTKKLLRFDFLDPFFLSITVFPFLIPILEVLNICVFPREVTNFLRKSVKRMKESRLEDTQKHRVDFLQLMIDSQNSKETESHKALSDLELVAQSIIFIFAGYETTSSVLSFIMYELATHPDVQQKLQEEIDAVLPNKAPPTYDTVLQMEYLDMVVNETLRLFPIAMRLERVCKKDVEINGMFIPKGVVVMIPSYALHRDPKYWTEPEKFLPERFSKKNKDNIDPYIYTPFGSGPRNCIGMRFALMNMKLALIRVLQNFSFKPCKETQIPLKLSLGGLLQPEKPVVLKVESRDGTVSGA
Procedure, shortened: (§1)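 Recombinant human CYP bactosomes (0.1 mg/mL) were pre-incubated 10 min at 37 °C in 50 mM phosphate pH 7.4 with compound (0.1–10 μM) and a fluorogenic substrate. Substrates: ethoxyresorufin 0.5 μM (1A2), FCA 50 μM (2C9), BMC 10 μM (2C19), MMC 10 μM (2D6), DEF 1 μM or 7-BQ 25 μM (3A4). Adding an NADPH-regenerating system started the reaction, and metabolite fluorescence was read over 10 min. The IC50 came from rate as percent of control; miconazole served as positive control, with triplicates.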

Cytochrome P450 2D6 = Cytochrome P450 2D6 (Homo sapiens, UniProt P10635); experiment: Inhibition of human CYP2D6 after 10 mins; format: ADME; procedure, shortened: as §1
Cytochrome P450 2D6, sequence (P10635 whole entry): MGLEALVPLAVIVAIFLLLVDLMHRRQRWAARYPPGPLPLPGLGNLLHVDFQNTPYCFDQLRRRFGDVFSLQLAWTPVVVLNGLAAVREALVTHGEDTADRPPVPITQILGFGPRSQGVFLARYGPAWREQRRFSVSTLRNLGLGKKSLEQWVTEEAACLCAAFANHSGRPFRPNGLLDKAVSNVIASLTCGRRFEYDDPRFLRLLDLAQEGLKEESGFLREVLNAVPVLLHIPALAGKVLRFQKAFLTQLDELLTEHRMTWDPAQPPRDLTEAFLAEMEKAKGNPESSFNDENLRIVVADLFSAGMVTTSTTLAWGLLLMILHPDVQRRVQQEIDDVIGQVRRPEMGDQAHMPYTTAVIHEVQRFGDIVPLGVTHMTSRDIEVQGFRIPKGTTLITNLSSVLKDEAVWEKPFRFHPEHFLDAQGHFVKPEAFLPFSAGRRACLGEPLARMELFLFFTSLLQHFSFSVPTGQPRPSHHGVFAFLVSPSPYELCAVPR

Cytochrome P450 2C19 = Cytochrome P450 2C19 (Homo sapiens, UniProt P33261); experiment: Inhibition of human CYP2C19 after 10 mins; format: ADME; procedure, shortened: as §1
Cytochrome P450 2C19, sequence (P33261 whole entry): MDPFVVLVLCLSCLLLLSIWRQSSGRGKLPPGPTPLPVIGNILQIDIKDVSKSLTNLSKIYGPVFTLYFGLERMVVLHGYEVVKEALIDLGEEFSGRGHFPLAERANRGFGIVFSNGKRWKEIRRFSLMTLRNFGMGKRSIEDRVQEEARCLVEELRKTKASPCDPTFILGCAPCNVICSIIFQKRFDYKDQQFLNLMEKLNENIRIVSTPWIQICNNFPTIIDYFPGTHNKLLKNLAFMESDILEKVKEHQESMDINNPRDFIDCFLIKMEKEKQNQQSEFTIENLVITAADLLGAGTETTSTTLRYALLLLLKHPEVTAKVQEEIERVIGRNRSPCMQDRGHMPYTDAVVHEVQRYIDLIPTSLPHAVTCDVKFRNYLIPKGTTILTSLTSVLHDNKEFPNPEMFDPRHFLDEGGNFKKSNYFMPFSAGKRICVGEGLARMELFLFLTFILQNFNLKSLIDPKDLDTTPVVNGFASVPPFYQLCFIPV

Cytochrome P450 2C9 = Cytochrome P450 2C9 (Homo sapiens, UniProt P11712); experiment: Inhibition of human CYP2C9 after 10 mins; format: ADME; procedure, shortened: as §1
Cytochrome P450 2C9, sequence (P11712 whole entry): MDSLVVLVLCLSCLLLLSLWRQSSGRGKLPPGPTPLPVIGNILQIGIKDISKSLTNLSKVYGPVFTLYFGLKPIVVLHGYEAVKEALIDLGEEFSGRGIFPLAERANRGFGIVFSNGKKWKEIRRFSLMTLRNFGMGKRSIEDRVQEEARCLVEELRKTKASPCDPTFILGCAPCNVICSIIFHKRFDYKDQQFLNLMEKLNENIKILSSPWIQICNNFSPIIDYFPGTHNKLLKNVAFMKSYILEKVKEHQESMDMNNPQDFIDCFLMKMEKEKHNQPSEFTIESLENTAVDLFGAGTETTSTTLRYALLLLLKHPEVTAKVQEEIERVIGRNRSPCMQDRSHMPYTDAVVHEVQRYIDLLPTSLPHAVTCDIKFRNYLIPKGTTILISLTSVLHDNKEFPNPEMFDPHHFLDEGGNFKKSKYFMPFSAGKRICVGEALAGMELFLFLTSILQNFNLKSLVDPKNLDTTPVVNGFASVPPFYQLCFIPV

Cytochrome P450 1A2 = biological target: T1, Cytochrome P450 1A2 (Homo sapiens, UniProt P05177); experiment: Inhibition of human CYP1A2 after 10 mins; format: ADME; procedure, shortened: as §1
T1 sequence (P05177 whole entry): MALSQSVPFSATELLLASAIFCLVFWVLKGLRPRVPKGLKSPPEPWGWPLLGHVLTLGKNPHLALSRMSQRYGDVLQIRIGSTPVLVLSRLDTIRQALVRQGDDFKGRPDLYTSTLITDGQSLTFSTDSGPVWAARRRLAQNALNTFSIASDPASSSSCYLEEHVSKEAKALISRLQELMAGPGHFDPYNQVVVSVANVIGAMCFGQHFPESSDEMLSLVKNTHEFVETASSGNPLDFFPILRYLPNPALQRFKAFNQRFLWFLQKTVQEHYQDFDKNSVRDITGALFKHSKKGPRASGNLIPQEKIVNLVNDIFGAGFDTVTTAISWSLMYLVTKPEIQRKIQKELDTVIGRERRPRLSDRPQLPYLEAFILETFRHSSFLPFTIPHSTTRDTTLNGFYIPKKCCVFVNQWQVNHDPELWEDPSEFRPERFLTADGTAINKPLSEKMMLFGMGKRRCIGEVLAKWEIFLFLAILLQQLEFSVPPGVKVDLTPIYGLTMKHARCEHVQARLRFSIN

[2] = biological target: Sodium-dependent dopamine transporter (Homo sapiens, UniProt Q01959); experiment: Displacement of [N-methyl-3H]WIN-35428 from human recombinant DAT expressed in pig LLCPK cells after 2 hrs by liquid scintillation counting; format: cell-based
Sodium-dependent dopamine transporter, sequence (Q01959 whole entry): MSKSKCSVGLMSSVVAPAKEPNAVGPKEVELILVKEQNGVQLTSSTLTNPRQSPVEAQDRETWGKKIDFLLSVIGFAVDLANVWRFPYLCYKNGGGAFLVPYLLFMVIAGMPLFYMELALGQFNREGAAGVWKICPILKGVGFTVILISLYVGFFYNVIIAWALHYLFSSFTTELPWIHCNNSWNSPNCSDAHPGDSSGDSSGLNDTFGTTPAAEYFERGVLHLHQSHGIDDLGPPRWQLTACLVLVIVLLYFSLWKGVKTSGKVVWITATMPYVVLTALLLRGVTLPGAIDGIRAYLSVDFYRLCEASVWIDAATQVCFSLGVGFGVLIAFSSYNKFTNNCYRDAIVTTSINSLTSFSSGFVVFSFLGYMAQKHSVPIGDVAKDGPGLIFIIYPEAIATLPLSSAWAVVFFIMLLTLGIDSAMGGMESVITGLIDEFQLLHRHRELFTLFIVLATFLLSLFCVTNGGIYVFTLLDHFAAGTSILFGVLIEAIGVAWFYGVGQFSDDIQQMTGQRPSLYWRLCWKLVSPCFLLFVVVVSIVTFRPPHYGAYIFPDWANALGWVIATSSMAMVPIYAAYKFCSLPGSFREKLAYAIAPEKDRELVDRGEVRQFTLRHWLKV

[3] = biological target: Sodium-dependent noradrenaline transporter (Homo sapiens, UniProt P23975); experiment: Displacement of [N-methyl-3H]nisoxetine from human recombinant NET expressed in pig LLCPK cells after 2 hrs by liquid scintillation counting; format: cell-based
Sodium-dependent noradrenaline transporter, sequence (P23975 whole entry): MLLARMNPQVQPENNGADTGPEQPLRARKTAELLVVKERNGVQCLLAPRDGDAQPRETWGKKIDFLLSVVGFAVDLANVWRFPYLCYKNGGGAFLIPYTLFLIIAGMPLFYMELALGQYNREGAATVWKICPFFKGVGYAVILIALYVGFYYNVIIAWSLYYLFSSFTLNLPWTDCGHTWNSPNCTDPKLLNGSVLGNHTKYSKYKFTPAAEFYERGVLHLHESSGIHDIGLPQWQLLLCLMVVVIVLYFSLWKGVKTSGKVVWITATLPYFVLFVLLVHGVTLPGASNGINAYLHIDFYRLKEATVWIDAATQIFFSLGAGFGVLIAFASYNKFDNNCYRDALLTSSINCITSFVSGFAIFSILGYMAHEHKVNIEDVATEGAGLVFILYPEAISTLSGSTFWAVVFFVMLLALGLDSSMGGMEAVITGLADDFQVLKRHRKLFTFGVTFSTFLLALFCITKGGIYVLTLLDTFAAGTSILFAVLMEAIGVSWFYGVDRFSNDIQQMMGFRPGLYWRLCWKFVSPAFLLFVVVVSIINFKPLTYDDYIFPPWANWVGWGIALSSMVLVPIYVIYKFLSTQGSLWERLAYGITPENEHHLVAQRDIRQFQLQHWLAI

[4] = biological target: Sodium-dependent serotonin transporter (Homo sapiens, UniProt P31645); experiment: Displacement of [N-methyl-3H]citalopram from human recombinant SERT expressed in pig LLCPK cells after 2 hrs by liquid scintillation counting; format: cell-based
Sodium-dependent serotonin transporter, sequence (P31645 whole entry): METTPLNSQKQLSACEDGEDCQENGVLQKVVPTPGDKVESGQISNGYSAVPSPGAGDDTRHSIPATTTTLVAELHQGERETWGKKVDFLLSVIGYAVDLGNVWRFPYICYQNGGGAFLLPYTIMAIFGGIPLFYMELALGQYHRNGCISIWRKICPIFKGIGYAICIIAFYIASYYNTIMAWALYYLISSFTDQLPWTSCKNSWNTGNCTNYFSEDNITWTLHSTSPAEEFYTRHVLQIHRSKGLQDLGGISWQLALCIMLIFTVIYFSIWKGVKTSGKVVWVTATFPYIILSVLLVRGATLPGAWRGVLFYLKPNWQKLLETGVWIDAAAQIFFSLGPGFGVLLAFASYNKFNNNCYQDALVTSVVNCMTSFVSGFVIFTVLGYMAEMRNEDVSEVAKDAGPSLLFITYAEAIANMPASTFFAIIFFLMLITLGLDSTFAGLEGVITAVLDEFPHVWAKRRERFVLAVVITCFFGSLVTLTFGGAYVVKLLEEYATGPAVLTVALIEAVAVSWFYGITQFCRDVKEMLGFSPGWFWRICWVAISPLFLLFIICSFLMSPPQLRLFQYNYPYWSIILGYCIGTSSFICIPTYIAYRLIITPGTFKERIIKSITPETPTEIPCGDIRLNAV

Liver microsomes [5] = experiment: Intrinsic clearance in rat liver microsomes assessed per gram of protein at 0.5 uM after 30 mins; format: ADME, Microsome; settings: 0.5 h
Procedure, shortened: (§2)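 Compound at 0.5 μM with liver microsomes (0.5 mg protein/mL) in 50 mM phosphate pH 7.4 at 37 °C, started with NADPH. Samples at 0, 3, 6, 9, 15 and 30 min were quenched in acetonitrile and analysed by HPLC-MS/MS. Cli came from the first-order elimination constant, scaled assuming 52.5 mg microsomal protein/g.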

Liver microsomes [6] = experiment: Intrinsic clearance in human liver microsomes assessed per gram of protein at 0.5 uM after 30 mins; format: ADME, Microsome; settings: 0.5 h; procedure, shortened: as §2
Mus musculus [7] = experiment: Antidepressant like activity in mouse assessed as reduction of immobility time at 3 to 30 mg/kg, po administered 2 hrs before test measured during final 4 mins of the 6 mins session by forced swimming test; format: functional, organism-based
Rattus norvegicus [8] = experiment: Increase of extracellular serotonin level in CD rat nucleus accumbens at 3 mg/kg, ip measured up to 180 mins by microdialysis method; format: functional, organism-based; design: dose 3 mg/kg
Procedure, shortened: (§3)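 Probes of 2 or 4 mm were perfused with artificial CSF at 1.1 μL/min for 2 h, then dosing was 3 mg/kg ip. Dialysate was collected every 20 min into oxalic acid. NE, DA and 5-HT were measured by HPLC with electrochemical detection and expressed as percent of the mean of three basal samples.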

Rattus norvegicus [9] = experiment: Increase of extracellular dopamine level in CD rat nucleus accumbens at 3 mg/kg, ip measured up to 180 mins by microdialysis method; format: functional, organism-based; design: dose 3 mg/kg; procedure, shortened: as §3
Rattus norvegicus [10] = experiment: Increase of extracellular norepinephrine level in CD rat nucleus accumbens at 3 mg/kg, ip measured up to 180 mins by microdialysis method; format: functional, organism-based; design: dose 3 mg/kg; procedure, shortened: as §3
Rattus norvegicus [11] = experiment: Increase of extracellular dopamine level in CD rat medial prefrontal cortex at 3 mg/kg, ip measured up to 180 mins by microdialysis method; format: functional, organism-based; design: dose 3 mg/kg; procedure, shortened: as §3
Rattus norvegicus [12] = experiment: Increase of extracellular norepinephrine level in CD rat medial prefrontal cortex at 3 mg/kg, ip measured up to 180 mins by microdialysis method; format: functional, organism-based; design: dose 3 mg/kg; procedure, shortened: as §3
Mus musculus [13] = experiment: Potentiation of 5-hydroxytryptophan-induced stereotypic behavior in po dosed mouse administered 2 hrs before 5-hydroxytryptophan challenge measured for 30 mins; format: functional, organism-based
Procedure, shortened: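 Mice got oral drug 120 min before an ip 5-HTP challenge (100 mg/kg), then sat singly in a perspex box for scoring of stereotyped behaviour. Oral doses were 3, 10 and 30 mg/kg.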

Rattus norvegicus [14] = experiment: Increase of extracellular serotonin level in CD rat medial […] at 3 mg/kg, ip measured up to 180 mins by microdialysis method; format: functional, organism-based; design: dose 3 mg/kg; procedure, shortened: as §3

SMILES	Ki [2] [nM]	Ki [3] [nM]	Ki [4] [nM]	further results
CN(C)CCCC1(c2ccc(F)cc2)OCc2cc(C#N)ccc21 (stereo unspecified)	–	–	–	Activity (Mus musculus [1]): Active
C=CCC(OC)[C@]12CNCC[C@]1(c1ccc(Cl)c(Cl)c1)C2 (mixture of isomers; form 1) [6-(3,4-DICHLOROPHENYL)-1-[1-(METHYLOXY)-3-BUTEN-1-YL]-3-AZABICYCLO[4.1.0]HEPTANE (DIASTEREOMERIC MIX)]	1.26	1	0.126	IC50 (Cytochrome P450 3A4): 3000 nM; IC50 (Cytochrome P450 2D6): 3000 nM; IC50 (Cytochrome P450 2C19): 3000 nM; IC50 (Cytochrome P450 2C9): 3000 nM; IC50 (Cytochrome P450 1A2): 3000 nM
COC[C@@]12CNCC[C@]1(c1ccc(Cl)c(Cl)c1)C2 (racemic) [GSK1360707]	25.1	12.6	1.58	IC50 (Cytochrome P450 3A4): 10000 nM; IC50 (Cytochrome P450 2D6): 3000 nM; IC50 (Cytochrome P450 2C19): 10000 nM; IC50 (Cytochrome P450 2C9): 10000 nM; IC50 (Cytochrome P450 1A2): 10000 nM
COC[C@@]12CCNC[C@]1(c1ccc(Cl)c(Cl)c1)C2 (racemic) [RAC-1-(3,4-DICHLOROPHENYL)-6-(METHOXYMETHYL)-2-AZABICYCLO[4.1.0]HEPTANE (ENANTIOMERS)]	126	200	31.6	CL (Liver microsomes [5]): 1.8 mL/min/g; CL (Liver microsomes [6]): 1.4 mL/min/g
COC[C@@]12CNCC[C@]1(c1ccc(Cl)c(Cl)c1)C2 (relative stereo; 17)	–	–	–	Activity (Mus musculus [7]): Active; Activity (Rattus norvegicus [8]): Active; Activity (Rattus norvegicus [9]): Active; Activity (Rattus norvegicus [10]): Active; Activity (Rattus norvegicus [11]): Active; Activity (Rattus norvegicus [12]): Active; Activity (Mus musculus [13]): Dose-dependent effect; Activity (Rattus norvegicus [14]): Active
COC[C@@]12CNCC[C@]1(c1ccc(Cl)c(Cl)c1)C2 (relative stereo; 18) [GSK1360707]	100	126	20	CL (Liver microsomes [5]): 1.8 mL/min/g; CL (Liver microsomes [6]): 1.4 mL/min/g; IC50 (Cytochrome P450 3A4): 10000 nM; IC50 (Cytochrome P450 2D6): 3000 nM; IC50 (Cytochrome P450 2C19): 10000 nM; IC50 (Cytochrome P450 2C9): 10000 nM; IC50 (Cytochrome P450 1A2): 10000 nM
Clc1ccc([C@]23CCNC[C@@]2(COCC2CC2)C3)cc1Cl (relative stereo; 34) [1-((CYCLOPROPYLMETHOXY)METHYL)-6-(3,4-DICHLOROPHENYL)-3-AZABICYCLO[4.1.0]HEPTANE (ENANTIOMERIC MIX)]	3.16	20	0.398	–
Clc1ccc([C@]23CCNC[C@@]2(COCC2CC2)C3)cc1Cl (relative stereo; 35) [1-((CYCLOPROPYLMETHOXY)METHYL)-6-(3,4-DICHLOROPHENYL)-3-AZABICYCLO[4.1.0]HEPTANE (ENANTIOMERIC MIX)]	63.1	126	3.98	–
Clc1ccc([C@@]23CCNC[C@@H]2C3)cc1Cl (single isomer, unassigned) [RAC-1-(3,4-DICHLO ROPHENYL)-3-AZABICYCLO[4.1.0]HEPTANE (ENANTIOMERS)]	25.1	100	12.6	–
COC[C@@]12CCNC[C@]1(c1ccc(Cl)c(Cl)c1)C2 (single isomer, unassigned) [RAC-1-(3,4-DICHLOROPHENYL)-6-(METHOXYMETHYL)-2-AZABICYCLO[4.1.0]HEPTANE (ENANTIOMERS)]	631	1000	158	–
COC[C@@]12CNCC[C@]1(c1ccc3ccccc3c1)C2 (single isomer, unassigned; 27) [1-(METHOXYMETHYL)-6-(NAPHTHALEN-2-YL)-3-AZABICYCLO[4.1.0]HEPTANE (ENANTIOMERIC MIX)]	100	39.8	1	–
COC[C@@]12CNCC[C@]1(c1ccc3ccccc3c1)C2 (single isomer, unassigned; 28) [1-(METHOXYMETHYL)-6-(NAPHTHALEN-2-YL)-3-AZABICYCLO[4.1.0]HEPTANE (ENANTIOMERIC MIX)]	12.6	10	0.126	CL (Liver microsomes [5]): 17 mL/min/g; CL (Liver microsomes [6]): 1.2 mL/min/g; IC50 (Cytochrome P450 3A4): 8000 nM; IC50 (Cytochrome P450 2D6): 8000 nM; IC50 (Cytochrome P450 2C19): 8000 nM; IC50 (Cytochrome P450 2C9): 8000 nM; IC50 (Cytochrome P450 1A2): 8000 nM
Clc1ccc([C@]23CCN4CC[C@]2(C4)C3)cc1Cl (single isomer, unassigned; 49) [3-(3,4-DICHLORO-PHENYL)-6-AZA-TRICYCLO[4.2.1.0*1,3*]NONANE (STRUCTURAL MIX)]	79.4	63.1	1.58	–
Clc1ccc([C@]23CCN4CC[C@]2(C4)C3)cc1Cl (single isomer, unassigned; 50) [3-(3,4-DICHLORO-PHENYL)-6-AZA-TRICYCLO[4.2.1.0*1,3*]NONANE (STRUCTURAL MIX)]	251	794	31.6	–
